Assay results: ChEMBL document CHEMBL4396973, “Design and development of a series of borocycles as selective, covalent kallikrein 5 inhibitors” (Bioorg Med Chem Lett, 2019)
The source made the active and inactive calls. The calls are words filed in the database; no cut-off is given here.

Assays:
Kallikrein-5 [1] = target: T1, Kallikrein-5 (Homo sapiens, UniProt Q9Y337); assay: Inhibition of human recombinant 6His-Q-FLAG-tagged KLK5 expressed in baculovirus infected Sf9 insect cells using (Tos-Gly-Pro-Arg)2[R110].2TFA as substrate measured at 30 secs interval for 5 mins by FLINT assay
T1 sequence (Q9Y337 whole entry): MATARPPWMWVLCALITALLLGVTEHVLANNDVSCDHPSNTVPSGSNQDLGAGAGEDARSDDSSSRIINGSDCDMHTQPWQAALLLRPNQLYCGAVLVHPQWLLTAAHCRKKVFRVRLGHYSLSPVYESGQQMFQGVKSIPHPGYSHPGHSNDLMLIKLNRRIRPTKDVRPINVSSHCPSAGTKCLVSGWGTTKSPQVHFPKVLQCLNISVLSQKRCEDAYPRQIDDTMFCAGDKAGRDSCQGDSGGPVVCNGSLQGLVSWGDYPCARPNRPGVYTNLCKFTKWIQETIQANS
Summary of the method: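 Standard KLK5 assay format. Its theoretical tight-binding limit corresponds to pIC50 8.4.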

Kallikrein-1 = Kallikrein-1 (Homo sapiens, UniProt P06870); assay: Inhibition of human recombinant N-terminal His-tagged and enterokinase cleavage site-fused KLK1 (19 to 262 residues) expressed in baculovirus infected Sf9 insect cells using R110 labelled GSK3162232A as substrate measured at 30 secs interval for 5 mins by FLINT assay
Coagulation factor X = Coagulation factor X (Homo sapiens, UniProt P00742); assay: Inhibition of recombinant human C-terminal 10-His-tagged factor Xa (L24 to K488 residues) expressed in baculovirus infected Sf21 insect cells using Mca-RPKPVE-Nval-WRK(Dnp)-NH2 as substrate incubated for 40 mins by FLINT assay
Kallikrein-7 = Kallikrein-7 (Homo sapiens, UniProt P49862); assay: Inhibition of recombinant human C-terminal 10-His-tagged KLK7 (Glu23 to His252 residues) expressed in mouse NS0 cells using 5-FAM-E-A-L-Y-L-V-S-G-C(5-TAMRA) as substrate incubated for 40 mins by FLINT assay
[2] = target: T2, Suppressor of tumorigenicity 14 protein (Homo sapiens, UniProt Q9Y5Y6); assay: Inhibition of recombinant human N-terminal Met and 6-His-tagged matriptase (G596 to V855 residues) expressed in Escherichia coli using Boc-QAR-AMC as substrate incubated for 40 mins by FLINT assay
T2 sequence (Q9Y5Y6 whole entry): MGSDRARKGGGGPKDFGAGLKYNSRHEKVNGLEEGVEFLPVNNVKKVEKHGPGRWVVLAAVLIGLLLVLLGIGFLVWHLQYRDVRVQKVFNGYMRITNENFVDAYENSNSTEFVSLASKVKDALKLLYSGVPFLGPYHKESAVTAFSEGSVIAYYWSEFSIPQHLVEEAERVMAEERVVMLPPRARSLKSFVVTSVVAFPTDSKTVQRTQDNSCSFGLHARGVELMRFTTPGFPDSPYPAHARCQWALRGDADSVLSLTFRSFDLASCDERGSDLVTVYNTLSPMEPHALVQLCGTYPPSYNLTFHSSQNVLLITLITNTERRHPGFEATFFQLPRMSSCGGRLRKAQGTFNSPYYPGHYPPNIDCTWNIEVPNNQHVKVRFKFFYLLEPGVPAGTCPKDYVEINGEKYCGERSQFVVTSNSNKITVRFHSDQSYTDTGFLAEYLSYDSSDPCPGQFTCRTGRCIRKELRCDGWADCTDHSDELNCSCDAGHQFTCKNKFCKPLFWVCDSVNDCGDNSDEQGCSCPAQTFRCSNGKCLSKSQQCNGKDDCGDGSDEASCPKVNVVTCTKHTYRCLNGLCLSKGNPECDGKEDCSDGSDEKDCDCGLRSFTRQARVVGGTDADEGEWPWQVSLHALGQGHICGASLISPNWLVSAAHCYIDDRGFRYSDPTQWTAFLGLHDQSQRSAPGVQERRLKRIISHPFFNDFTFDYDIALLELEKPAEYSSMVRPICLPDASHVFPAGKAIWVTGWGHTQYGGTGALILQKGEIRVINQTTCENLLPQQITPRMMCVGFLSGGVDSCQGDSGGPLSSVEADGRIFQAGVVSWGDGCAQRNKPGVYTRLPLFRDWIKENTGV

Prothrombin = Prothrombin (Homo sapiens, UniProt P00734); assay: Inhibition of human recombinant C-terminal 10-His-tagged thrombin (M1 to E622 residues) expressed in mouse NS0 cells using BOC-VPR-AMC as substrate incubated for 40 mins by FLINT assay
[3] = target: Urokinase-type plasminogen activator (Homo sapiens, UniProt P00749); assay: Inhibition of recombinant human C-terminal 10-His-tagged urokinase (M1 to L431 residues) expressed in mouse NS0 cells using Z-GGR-AMC as substrate incubated for 40 mins by FLINT assay
[4] = Solubility of the compound in Britton-Robinson buffer at pH 6 measured after 12 hrs; assay type: physicochemical
Summary of the method: (§1)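 Solubility was measured in Britton-Robinson buffers spanning pH 2 to pH 8. Readings were taken after 12 h and 24 h and reported in mg/mL.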

[5] = Solubility of the compound in Britton-Robinson buffer at pH 4 measured after 24 hrs; assay type: physicochemical; summary of the method: as §1
[6] = Half life of the compound in Britton-Robinson buffer at pH 4 to 10 at 0.05 mg/ml; assay type: physicochemical
Kallikrein-5 [7] = target: T1, Kallikrein-5; assay: Inhibition of human recombinant 6His-Q-FLAG-tagged KLK5 expressed in baculovirus infected Sf9 insect cells using (Tos-Gly-Pro-Arg)2[R110].2TFA as substrate measured at 30 secs interval for 5 mins using 1 x 10'10M enzyme by FLINT assay
[8] = Light absorbance of the compound in methanol under UV light irradiation at 290 nm
Summary of the method: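 Compound dissolved in methanol. UV absorbance was examined across the range above 290 nm as a screen for light-mediated skin toxicity risk.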

[9] = Genotoxicity in Salmonella typhimurium TA1537 in presence of rat S9 fraction by mini-Ames test; assay type: toxicity, subcellular; conditions: salmonella enterica subsp. enterica serovar typhimurium
[10] = Genotoxicity in Salmonella typhimurium TA100 in presence of rat S9 fraction by mini-Ames test; assay type: toxicity, subcellular; conditions: salmonella enterica subsp. enterica serovar typhimurium
[11] = Genotoxicity in Salmonella typhimurium TA1535 in absence of rat S9 fraction by mini-Ames test; assay type: toxicity; conditions: salmonella enterica subsp. enterica serovar typhimurium
[12] = Genotoxicity in Salmonella typhimurium TA1537 in absence of rat S9 fraction by mini-Ames test; assay type: toxicity; conditions: salmonella enterica subsp. enterica serovar typhimurium
[13] = Genotoxicity in Salmonella typhimurium TA98 in absence of rat S9 fraction by mini-Ames test; assay type: toxicity; conditions: salmonella enterica subsp. enterica serovar typhimurium
[14] = Genotoxicity in Salmonella typhimurium TA100 in absence of rat S9 fraction by mini-Ames test; assay type: toxicity; conditions: salmonella enterica subsp. enterica serovar typhimurium

## Cl.N=C(N)c1ccc([C@H]2Cc3ccc(C(F)(F)F)cc3B(O)O2)cc1OCc1cccnc1
Kallikrein-5 [1]
  IC50: 0.00501 µM
Kallikrein-1
  IC50: 0.251 µM
Coagulation factor X
  IC50: 0.398 µM
Kallikrein-7
  IC50: 79.4 µM
[2]
  IC50: 1.26 µM
Prothrombin
  IC50: 1.26 µM
[3]
  IC50: 7.94 µM
[4]
  solubility at 12 h: 3200 µg/mL
[5]
  solubility at 24 h: > 9000 µg/mL
[6]
  half-life at 0.05 mg/ml: > 41.7 days
Kallikrein-5 [7]
  IC50: < 0.000316 µM
[8]
  Activity: inactive
[9]
  Activity: Non-Toxic
[10]
  Activity: Non-Toxic
[11]
  Activity: Non-Toxic
[12]
  Activity: Non-Toxic
[13]
  Activity: Non-Toxic
[14]
  Activity: Non-Toxic
